Each block holds one compound with its values, some of them ahead of it.
Experiments:
CDK2/Cyclin A2 [1] = biological target: T1, CDK2/Cyclin A2 (Homo sapiens, UniProt P24941); experiment: Inhibition of human CDK2/Cyclin A2 using PKTPKKAKKL as substrate by fluorescence assay; format: protein-complex assay
[2] = Cytotoxicity against mouse GC-1 cells after 72 hrs by MTT assay; format: functional, cell-based; details: GC-1, 72 h
How it was run: (§1)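 Cells kept in RPMI or DMEM with 10% FBS at 37 °C, 5% CO₂ and allowed to attach overnight; 72 h with increasing inhibitor concentrations; then 1 mg/mL MTT for 3 h, DMSO solubilisation, OD read at 540 nm. Testis lines had culture conditions adapted to them. Dose-response in triplicate, 9 concentrations between 0.02 and 100 μM, averaged.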

[3] = Cytotoxicity against mouse TM4 cells after 72 hrs by MTT assay; format: functional, cell-based; details: TM4, 72 h; how it was run: as §1
[4] = Cytotoxicity against mouse GC-2 cells after 72 hrs by MTT assay; format: functional, cell-based; details: GC-2, 72 h; how it was run: as §1
BT-549 = experiment: Cytotoxicity against human BT549 cells after 72 hrs by resazurin/resorufin-based fluorescence assay; format: functional, cell-based; details: BT-549, 72 h
How it was run: (§2)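 CellTiter-Blue viability: 1200 cells per well seeded, incubated overnight at 37 °C, 5% CO₂; drugs serially diluted 2:3 in medium, four replicate wells per concentration plus four diluent-only control wells; 72 h exposure; resazurin reduction to resorufin read by fluorescence (579 nm ex/584 nm em). IC50 is the average of three data sets, each using nine concentrations between 0.004 μM and 12.5 μM.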

[5] = Cytotoxicity against human RPMI18226 cells after 72 hrs by resazurin/resorufin-based fluorescence assay; format: functional, cell-based; details: RPMI18226, 72 h
SW872 = experiment: Cytotoxicity against human SW872 cells after 72 hrs by resazurin/resorufin-based fluorescence assay; format: functional, cell-based; details: SW872, 72 h
MDA-MB-231 = experiment: Cytotoxicity against human MDA-MB-231 cells after 72 hrs by resazurin/resorufin-based fluorescence assay; format: functional, cell-based; details: MDA-MB-231, 72 h
MCF7 = experiment: Cytotoxicity against human MCF7 cells after 72 hrs by resazurin/resorufin-based fluorescence assay; format: functional, cell-based; details: MCF7, 72 h
SK-ES1 = experiment: Cytotoxicity against human SK-ES-1 cells after 72 hrs by resazurin/resorufin-based fluorescence assay; format: functional, cell-based; details: SK-ES1, 72 h
A673 [6] = experiment: Cytotoxicity against human A673 cells after 72 hrs by resazurin/resorufin-based fluorescence assay; format: functional, cell-based; details: A673, 72 h
U-266 = experiment: Cytotoxicity against human U266 cells after 72 hrs by resazurin/resorufin-based fluorescence assay; format: functional, cell-based; details: U-266, 72 h
[7] = Cytotoxicity against human NCI-H929 cells after 72 hrs by resazurin/resorufin-based fluorescence assay; format: functional, cell-based; details: NCI-H929, 72 h
CDK2/Cyclin A2 [8] = biological target: T1, CDK2/Cyclin A2; experiment: Inhibition of human CDK2/Cyclin A2 using PKTPKKAKKL as substrate by PK/LDH spectrophotometric analysis; format: protein-complex assay
[9] = Cytotoxicity against human MDA-MB-436 cells after 72 hrs by resazurin/resorufin-based fluorescence assay; format: functional, cell-based; details: MDA-MB-436, 72 h
T47D = experiment: Cytotoxicity against human T47D cells after 72 hrs by resazurin/resorufin-based fluorescence assay; format: functional, cell-based
MDA-MB-468 = experiment: Cytotoxicity against human MDA-MB-468 cells after 72 hrs by MTT assay; format: functional, cell-based; details: MDA-MB-468, 72 h; how it was run: as §1
HOS-TE85 = experiment: Cytotoxicity against human MNNG-HOS cells after 72 hrs by resazurin/resorufin-based fluorescence assay; format: functional, cell-based; details: HOS-TE85, 72 h
SK-BR-3 = experiment: Cytotoxicity against human SK-BR-3 cells after 72 hrs by resazurin/resorufin-based fluorescence assay; format: functional, cell-based; details: SK-BR-3, 72 h; how it was run: as §2
A673 [10] = experiment: Induction of apoptosis in human A673 cells assessed as caspase-3 activation after 24 hrs by luminescence assay; format: functional, cell-based; details: A673, 24 h
How it was run: (§3)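 Caspase-3/7 activation measured with a Caspase-Glo 3/7 luminescent assay. Cells were plated as for the high-throughput viability assay and exposed for 24 h to serial dilutions. EC50 was obtained from the dose-response.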

SK-UT-1 = experiment: Cytotoxicity against human SK-UT-1 cells after 72 hrs by resazurin/resorufin-based fluorescence assay; format: functional, cell-based; details: SK-UT-1, 72 h
CDK2/Cyclin A2 [11] = biological target: T1, CDK2/Cyclin A2; experiment: Inhibition of human CDK2/Cyclin A2 using PKTPKKAKKL as substrate by P33-radiolabeled assay; format: protein-complex assay
How it was run: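 Radiometric (P33) kinase assay run by a contract lab on CDK–cyclin complexes. Inhibitor tested in duplicate at 0.05 nM to 1000 nM with ATP at 10 μM. […] For the in-house assays, IC50 was obtained by Hill-equation fitting.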

A673 [12] = experiment: Induction of apoptosis in human A673 cells assessed as caspase-3 activation at 0.05 uM to 5 uM after 24 hrs by luminescence assay relative to control; format: functional; how it was run: as §3
NCI-H929 = experiment: Induction of apoptosis in human NCI-H929 cells assessed as increase in cleaved caspase-3 level at 0.005 uM after 24 hrs by FACS flow cytometric analysis relative to control; format: functional
How it was run: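 Active caspase-3 was detected with a FITC-labelled monoclonal antibody by flow cytometry, and the percentage of cells with raised cleaved caspase-3 is reported. Triplicate experiments.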

IC50 (CDK2/Cyclin A2 [1]): 0.13 µM
Compound: Nc1nc(Nc2ccc(S(N)(=O)=O)cc2)sc1C(=O)c1ccccc1
IC50 [2]: 17 µM | IC50 [3]: 9.1 µM | IC50 [4]: 6.1 µM

IC50 (CDK2/Cyclin A2 [8]): 82 µM
Compound: Nc1nc(Nc2ccc(S(N)(=O)=O)cc2)sc1C(=O)c1ccc2ccccc2c1
IC50 (BT-549): > 10 µM | IC50 [5]: > 10 µM | IC50 (SW872): > 10 µM | IC50 (MDA-MB-231): > 10 µM | IC50 (MCF7): 5.9 µM | IC50 (SK-ES1): 4.8 µM | IC50 (A673 [6]): 3.7 µM | IC50 (U-266): 7.9 µM | IC50 [7]: 4.3 µM | IC50 [9]: 5.3 µM | IC50 (T47D): 4.5 µM | IC50 (MDA-MB-468): 5.5 µM | IC50 (HOS-TE85): 9.7 µM | IC50 (SK-BR-3): 6.1 µM

IC50 (CDK2/Cyclin A2 [8]): > 100 µM
Compound: NC(=O)c1sc(Nc2ccccc2)nc1N
IC50 [2]: > 60 µM | IC50 [3]: > 60 µM | IC50 [4]: > 60 µM

EC50 (A673 [10]): 0.39 µM
Compound: COc1cccc2c1C(=O)c1c(O)c3c(c(O)c1C2=O)C[C@@](O)(C(=O)CO)C[C@@H]3O[C@H]1C[C@H](N)[C@H](O)[C@H](C)O1 [DOXORUBICIN]
IC50 (BT-549): 0.11 µM | IC50 [5]: 0.27 µM | IC50 (SW872): 0.14 µM | IC50 (SK-ES1): 0.042 µM | IC50 (U-266): 0.67 µM | IC50 [7]: 0.065 µM | IC50 (SK-UT-1): 0.076 µM | IC50 (HOS-TE85): 0.59 µM | IC50 (SK-BR-3): 0.09 µM

IC50 (CDK2/Cyclin A2 [1]): 0.65 µM
Compound: Nc1nc(Nc2ccccc2)sc1C(=O)c1cccnc1
IC50 [2]: 5.9 µM | IC50 [3]: 5.5 µM | IC50 [4]: 9.5 µM

IC50 (CDK2/Cyclin A2 [8]): 1.4 µM
Compound: Nc1nc(Nc2ccccc2)sc1C(=O)c1ccc(F)cc1
IC50 [2]: 16 µM | IC50 [3]: 14 µM | IC50 [4]: 17 µM

IC50 (CDK2/Cyclin A2 [8]): 1.3 µM
Compound: Nc1nc(NC2CCCCC2)sc1C(=O)c1ccccc1
IC50 [2]: 9.2 µM | IC50 [3]: 9.3 µM | IC50 [4]: 8.2 µM

IC50 (CDK2/Cyclin A2 [1]): 0.02 µM | IC50 (CDK2/Cyclin A2 [11]): 0.0009 µM
Compound: Nc1nc(Nc2ccc(S(N)(=O)=O)cc2)sc1C(=O)c1cccnc1
IC50 [2]: 20 µM | IC50 [3]: 13 µM | IC50 (MDA-MB-468): 2.8 µM | IC50 [4]: > 30 µM

IC50 (CDK2/Cyclin A2 [1]): 0.07 µM
Compound: Nc1nc(Nc2ccc(S(N)(=O)=O)cc2)sc1C(=O)c1cccc([N+](=O)[O-])c1
IC50 [2]: 22 µM | IC50 [3]: 4 µM | IC50 [4]: 20 µM

IC50 (CDK2/Cyclin A2 [1]): 0.07 µM
Compound: Nc1cccc(C(=O)c2sc(Nc3ccc(S(N)(=O)=O)cc3)nc2N)c1
IC50 (BT-549): > 10 µM | IC50 [5]: > 10 µM | IC50 (SW872): > 10 µM | IC50 (MDA-MB-231): > 10 µM | IC50 (MCF7): > 10 µM | IC50 (SK-ES1): 9.8 µM | IC50 (A673 [6]): 8.8 µM | IC50 (U-266): 5.5 µM | IC50 [7]: 6.8 µM | IC50 [9]: > 10 µM | IC50 (T47D): 5.8 µM | IC50 (SK-UT-1): > 10 µM | IC50 (HOS-TE85): > 10 µM | IC50 (SK-BR-3): 4.1 µM

IC50 (CDK2/Cyclin A2 [1]): 0.05 µM
Compound: Nc1nc(Nc2ccc(S(N)(=O)=O)cc2)sc1C(=O)c1cccc(F)c1
IC50 (BT-549): > 10 µM | IC50 [5]: 6.8 µM | IC50 (SW872): 3.1 µM | IC50 (MDA-MB-231): 1.2 µM | IC50 (MCF7): 1.3 µM | IC50 (SK-ES1): 1.1 µM | IC50 (A673 [6]): 0.45 µM | IC50 (U-266): 1.5 µM | IC50 [7]: 1 µM | IC50 [2]: 6.4 µM | IC50 [9]: 1.3 µM | IC50 [3]: 4.8 µM | IC50 (T47D): 0.98 µM | IC50 (MDA-MB-468): 0.8 µM | IC50 [4]: 3.9 µM | IC50 (SK-UT-1): 1.6 µM | IC50 (HOS-TE85): 2.2 µM | IC50 (SK-BR-3): 1.2 µM

Compound: CCc1cnn2c(NCc3ccc[n+]([O-])c3)cc(N3CCCC[C@H]3CCO)nc12 [DINACICLIB]
IC50 (BT-549): > 10 µM | IC50 (MDA-MB-231): < 0.005 µM | IC50 [9]: < 0.005 µM | Activity (A673 [12]): 280% | Activity (NCI-H929): 63% | IC50 (SK-BR-3): < 0.005 µM

IC50 (CDK2/Cyclin A2 [8]): 1.6 µM
Compound: Nc1nc(Nc2ccccc2)sc1C(=O)c1cccc(F)c1
IC50 [2]: 3.6 µM | IC50 [3]: 5.1 µM | IC50 [4]: 4.1 µM

IC50 (CDK2/Cyclin A2 [1]): 0.38 µM
Compound: Nc1nc(NC2CCCCC2)sc1C(=O)c1cccnc1
IC50 (MDA-MB-468): 3.1 µM

IC50 (CDK2/Cyclin A2 [1]): 0.93 µM
Compound: Nc1nc(Nc2ccccc2)sc1C(=O)c1ccccc1
IC50 [2]: 11 µM | IC50 [3]: 12 µM | IC50 [4]: 11 µM

IC50 (CDK2/Cyclin A2 [1]): 0.07 µM
Compound: Nc1nc(Nc2ccc(S(N)(=O)=O)cc2)sc1C(=O)c1ccc(S(N)(=O)=O)cc1
IC50 (BT-549): > 10 µM | IC50 [5]: > 10 µM | IC50 (SW872): > 10 µM | IC50 (MDA-MB-231): > 10 µM | IC50 (MCF7): > 10 µM | IC50 (SK-ES1): > 10 µM | IC50 (A673 [6]): > 10 µM | IC50 (U-266): 7.2 µM | IC50 [7]: > 10 µM | IC50 [9]: > 10 µM | IC50 (T47D): 8.7 µM | IC50 (SK-UT-1): > 10 µM | IC50 (HOS-TE85): > 10 µM | IC50 (SK-BR-3): > 10 µM

IC50 (CDK2/Cyclin A2 [1]): 0.1 µM
Compound: COc1cccc(C(=O)c2sc(Nc3ccc(S(N)(=O)=O)cc3)nc2N)c1

IC50 (CDK2/Cyclin A2 [1]): 0.2 µM
Compound: NC(=O)c1ccc(Nc2nc(N)c(C(=O)c3cccnc3)s2)cc1
